Legend:
[1] = Toxicity in human NCI-H292 cells xenografted CD-1 mouse assessed as weight loss at 120 mg/kg, po administered 3 times per week for 2 weeks starting 2 hrs post-erlotinib treatment and measured on day 16; type: organism-based; conditions: in vivo, 384 h, time 16 day
Outline: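 Female CD1-nude mice bearing s.c. NCI-H292 tumours (cells in 50% Matrigel/50% PBS, left flank), randomized at mean 0.2 cm³, n=5/group. Body weight monitored; treatment period ended day 16.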

[2] = Toxicity in human NCI-H292 cells xenografted CD-1 mouse assessed as death at 360 mg/kg, po administered once a week for 2 weeks and measured during compound dosing; type: organism-based; conditions: in vivo, 336 h
Outline: (§1)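 NCI-H292 cells in 50% Matrigel/PBS injected s.c. into flank of female CD1-nude mice; dosing began after 2 wk at mean tumour 0.2 cm³, n = 5/group. […] Body weight and signs monitored; treatment ended day 16.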

A-431 = assay: Antiproliferative activity against human A-431 cells assessed as reduction in cell proliferation measured after 72 hrs by celltiter-glo assay; type: functional, cell-based; conditions: A-431, 72 h
Outline: (§2)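 Cells in RPMI 1640 with 10% heat-inactivated FBS at 37°C and 5% CO₂ were seeded at 2 to 3 × 10³ per well. […] Growth was read as cellular ATP by CellTiter-Glo.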

SK-BR-3 [3] = assay: Synergistic antiproliferative activity against human SK-BR-3 cells assessed as combination index at ED50 measured after 72 hrs in presence of docetaxel by celltiter-glo assay; type: functional
SK-BR-3 [4] = assay: Synergistic antiproliferative activity against human SK-BR-3 cells assessed as combination index at ED50 measured after 96 hrs in presence of lapatinib by celltiter-glo assay; type: functional
NCI-H661 = assay: Induction of apoptosis in human NCI-H661 cells assessed as fold induction of capsase-3/7 activity measured after 24 to 48 hrs in presence of gemcitabine by caspase-glo 3/7 assay; type: functional; conditions: time 24-48 hrs
NCI-H358 = assay: Antiproliferative activity against human NCI-H358 cells assessed as reduction in cell proliferation measured after 72 hrs by celltiter-glo assay; type: functional, cell-based; conditions: NCI-H358, 72 h; outline: as §2
[5] = Toxicity in human PC-3 cells xenografted CD1 nude mouse assessed as body weight loss at 120 mg/kg, po administered 3 times per week for 2 weeks starting 24 hrs post docetaxel treatment and measured during compound dosing relative to control; type: organism-based; conditions: in vivo, 336 h
Outline: (§3)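 Male CD1-nude mice with s.c. PC-3 tumours (50% Matrigel/50% PBS, left flank), randomized at mean 0.2 cm³, n=5/group, treated from 25 d post-implant. Body weight monitored versus vehicle-only controls.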

BT-474 = assay: Synergistic antiproliferative activity against docetaxel pretreated human BT-474 cells assessed as combination index at ED50 measured after 72 hrs by celltiter-glo assay; type: functional
[6] = Toxicity in human NCI-H460 cells xenografted CD1 nude mouse assessed as body weight loss at 120 mg/kg, po administered 3 times per week for 2 weeks measured on day 14 to 16 in presence of carboplatin; type: organism-based; conditions: in vivo, 336 h, time 14-16 day
Outline: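 NCI-H460 cells in 50% Matrigel/PBS injected s.c. into flank of CD1-nude mice; randomized at mean tumour 0.2 cm³ (n = 5). MK-2206 in 30% Captisol, 120 mg/kg p.o. days 0, 2, 4, 7, 9, 11. Carboplatin 50 mg/kg i.v. in saline days 0 and 7 (from day 12 after implant), or gemcitabine 100 mg/kg i.v. in saline days 0 and 7 (from day 8). Body weight monitored.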

[7] = Toxicity in human PC-3 cells xenografted CD1 nude mouse assessed as body weight loss at 120 mg/kg, po administered 3 times per week for 2 weeks measured during compound dosing relative to control; type: organism-based; conditions: in vivo, 336 h; outline: as §3
A2780 [8] = assay: Synergistic antiproliferative activity against human A2780 cells assessed as combination index at ED50 measured after 72 hrs in presence of gemcitabine by celltiter-glo assay; type: functional
Outline: (§4)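 Cells were seeded at 2–3 × 10³ per well in RPMI 1640 with 10% FBS. At 24 h, MK-2206 and the partner drug were added simultaneously at constant concentration ratios spanning each agent's IC₅₀, for 72 h. Growth was read as cellular ATP by CellTiter-Glo. CI was taken from median-effect plots of each agent alone and in combination (Chou–Talalay), at ED₅₀, ED₇₅ and ED₉₀.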

HCC827 = assay: Synergistic antiproliferative activity against human HCC827 cells assessed as combination index at ED90 measured after 72 hrs in presence of erlotinib by celltiter-glo assay; type: functional
Outline: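 Cells grown in RPMI 1640 with 10% heat-inactivated FBS at 37°C, 5% CO₂. Seeded at 2 to 3 × 10³ per well; drugs added 24 h later. […] Viability read as cellular ATP by CellTiter-Glo. CI calculated by Chou–Talalay from median-effect plots at ED50, ED75 and ED90.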

HCC1954 = assay: Synergistic antiproliferative activity against human HCC1954 cells assessed as combination index at ED90 measured after 96 hrs in presence of lapatinib by celltiter-glo assay; type: functional
[9] = Toxicity in human SK-OV-3 cells xenografted CB17/icr SCID mouse assessed as body weight loss at 60 to 120 mg/kg, po administered 3 times per week for 2 weeks starting 2 hrs post lapatinib treatment and measured during compound dosing; type: organism-based; conditions: in vivo, 336 h, dose 60-120 mg/kg
Outline: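 SK-OV-3 cells in 50% Matrigel/PBS injected s.c. into flank of female C.B-17/ICR-scid mice; dosing began after 3 wk, randomized at mean tumour 0.13 cm³ (n = 5). Lapatinib 100 mg/kg p.o. in distilled water 5 d/wk for 2 wk; MK-2206 in 30% Captisol p.o. days 0, 2, 4, 7, 9, 11. Body weight and physical signs monitored.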

A2780 [10] = assay: Synergistic antiproliferative activity against human A2780 cells assessed as combination index at ED75 measured after 72 hrs in presence of gemcitabine by celltiter-glo assay; type: functional; outline: as §4
SK-BR-3 [11] = assay: Synergistic antiproliferative activity against human SK-BR-3 cells assessed as combination index at ED75 treated 24 hrs prior to lapatinib and measured after 72 hrs by celltiter-glo assay; type: functional; conditions: time 96 hrs
MDA-MB-468 = assay: Synergistic antiproliferative activity against lapatinib pretreated human MDA-MB-468 cells assessed as combination index at ED50 measured after 72 hrs by celltiter-glo assay; type: functional
HCC70 = assay: Synergistic antiproliferative activity against lapatinib pretreated human HCC70 cells assessed as combination index at ED75 measured after 72 hrs by celltiter-glo assay; type: functional
[12] = Toxicity in human NCI-H292 cells xenografted CD-1 mouse assessed as death at 120 mg/kg, po administered 3 times per week for 2 weeks and measured during compound dosing; type: organism-based; conditions: in vivo, 336 h; outline: as §1
NCI-H23 = assay: Synergistic antiproliferative activity against human NCI-H23 cells assessed as fold change in erlotinib IC50 at 1 umol/L measured after 72 hrs in presence of erlotinib by celltiter-glo assay relative to erlotinib alone; type: functional; conditions: dose 1 µmol/L

SMILES: Cl.NC1(c2ccc(-c3nc4ccn5c(=O)[nH]nc5c4cc3-c3ccccc3)cc2)CCC1
- Activity [1]: Non-Toxic
- Activity [2]: Non-Toxic
- IC50 (A-431): 5.5 µM
- CI50 (SK-BR-3 [3]): 0.8
- CI50 (SK-BR-3 [4]): 0.18
- fold change (FC) (NCI-H661): 1.3
- IC50 (NCI-H358): 13.5 µM
- Activity [5]: 9%
- CI50 (BT-474): 0.8
- Activity [6]: Non-Toxic
- Activity [7]: 8%
- CI50 (A2780 [8]): 0.57
- CI90 (HCC827): 0.12
- CI90 (HCC1954): 0.18
- Activity [9]: Non-Toxic
- CI75 (A2780 [10]): 0.43
- CI75 (SK-BR-3 [11]): 0.18
- CI50 (MDA-MB-468): 0.18
- CI75 (HCC70): 0.18
- Activity [12]: Non-Toxic
- Ratio IC50 (NCI-H23): 2.4

Reference: ChEMBL document CHEMBL5705892, “MK-2206, an allosteric Akt inhibitor, enhances antitumor efficacy by standard chemotherapeutic agents or molecular targeted drugs in vitro and in vivo” (Mol Cancer Ther, 2010)
